Test results reported in ChEMBL document CHEMBL4665761, “Optimizing the Benefit/Risk of Acetyl-CoA Carboxylase Inhibitors through Liver Targeting” (J Med Chem, 2020).
Values belong to the molecule of their own block, whether it stands above or below them.

Experiments:
[1] = Toxicity in cynomolgus monkey assessed as reduction in platelet count at 3 to 10 mg/kg, po after 14 days; type: organism-based, Macaca fascicularis; settings: in vivo, 336 h, dose 3-10 mg/kg, time 14 day
[2] = Inhibition of DNL in cynomolgus monkey assessed as fructose-induced DNL level at 10 mg/kg, po after 9 hrs relative to control; type: functional; settings: Macaca fascicularis
Method in brief: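 Male cynomolgus macaques were fasted overnight and enriched with plasma D2O, then given a single 10 mg/kg PO dose. Fructose was given orally every 30 min from t = 0, with a banana at hours 2 and 3. Deuterium incorporation into plasma TG palmitate was followed over 9 h, n = 12, mean ± SEM, versus vehicle.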

[3] = system: Rattus norvegicus; test: Effect on triglyceride accumulation in Sprague-Dawley rat high fat dietary model at 3 mg/kg, po assessed as reduction in triglyceride level after 42 days by XPT clinical analyzer; type: functional; parameters: scale not given: the % may be the effect or the level left; settings: time 42 day
Method in brief: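 High-fat-diet-fed Sprague-Dawley rats dosed orally for 42 days, with chow-fed and vehicle controls, n = 10 per group. Read-out is hepatic triglyceride, reported as mean ± SEM.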

[4] = Inhibition of DNL in Sprague-Dawley rat assessed as reduction in DNL level in bone marrow at 300 mg/kg, po pretreated with 1 hr followed by [14C]-acetate treatment and measured after 1 hr relative to control; type: functional; settings: time 2 hrs
Method in brief: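 Sprague-Dawley rats given single oral doses of 0.03–300 mg/kg in 0.5% methyl cellulose vehicle, n = 16 per dose. Read-out is incorporation of 14C-acetate into lipids in liver, bone marrow and lung, measured at 2 h post-dose relative to vehicle. Data are mean ± SEM. EC50 is reported with a 95% confidence interval.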

[5] = Genotoxicity in Salmonella typhimurium TA1535 by Ames test; type: toxicity; settings: salmonella enterica subsp. enterica serovar typhimurium
Method in brief: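 Ames test in Salmonella strains TA98, TA100, TA1535 and TA1537, run with and without aroclor-induced rat liver S9 plus NADPH.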

[6] = target: Solute carrier family 22 member 6 (Homo sapiens, UniProt Q4U2R8); test: Inhibition of human SLC22A6 expressed in HEK293 cells in presence of para-aminohippuric acid/metformin; type: cell-based
[7] = target: Solute carrier organic anion transporter family member 1B3 (Homo sapiens, UniProt Q9NPD5); test: Inhibition of human OATP1B3 expressed in HEK293 cells n presence of rosuvastatin; type: cell-based
[8] = target: Solute carrier organic anion transporter family member 1B1 (Homo sapiens, UniProt Q9Y6L6); test: Inhibition of human OATP1B1 expressed in HEK293 cells n presence of rosuvastatin; type: cell-based
[9] = target: UDP-glucuronosyltransferase 2B7 (Homo sapiens, UniProt P16662); test: Inhibition of UGT2B7 in human liver microsomes incubated for 60 mins in presence of UDPGA by LC-MS/MS analysis; type: ADME
[10] = target: UDP-glucuronosyltransferase 1A6 (Homo sapiens, UniProt P19224); test: Inhibition of UGT1A6 in human liver microsomes incubated for 90 mins in presence of UDPGA by LC-MS/MS analysis; type: ADME
[11] = target: Cytochrome P450 3A4 (Homo sapiens, UniProt P08684); test: Activation of CYP3A4 in human hepatocytes at 0.5 to 200 uM; type: ADME, cell-based, Hepatocyte; settings: dose 0.5-200 µM
Method in brief: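 Individual human hepatocyte lots treated at 0.5–200 µM. Read-out is CYP3A4 enzyme activity.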

[12] = target: T1, Cytochrome P450 1A2 (Homo sapiens, UniProt P05177); test: Activation of CYP1A2 in human hepatocytes at 0.5 to 200 uM; type: ADME, cell-based, Hepatocyte; settings: dose 0.5-200 µM
[13] = Induction of CYP3A4 mRNA expression in human hepatocytes at 0.5 to 200 uM; type: ADME, cell-based, Hepatocyte; settings: dose 0.5-200 µM
Method in brief: (§1)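 Individual human hepatocyte lots treated at 0.5–200 µM. Read-out is messenger RNA levels of CYP1A2 and CYP3A4.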

[14] = Induction of CYP1A2 mRNA expression in human hepatocytes at 0.5 to 200 uM; type: ADME, cell-based, Hepatocyte; settings: dose 0.5-200 µM; method in brief: as §1
[15] = target: T1, Cytochrome P450 1A2; test: inhibition of CYP1A2 in human liver microsomes; type: ADME
[16] = target: UDP-glucuronosyltransferase 1A4 (Homo sapiens, UniProt P22310); test: Inhibition of UGT1A4 in human liver microsomes incubated for 30 mins in presence of UDPGA by LC-MS/MS analysis; type: ADME
[17] = target: Acetyl-CoA carboxylase 1 (Rattus norvegicus, UniProt P11497); test: Inhibition of rat ACC1 using acetyl-CoA as substrate incubated for 20 mins in presence of [14C]O3 by liquid scintillation counting method
Method in brief: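 Radioenzymatic assay with purified ACC isozymes, measuring [14C]-bicarbonate incorporation into [14C]-malonyl-CoA. Mode of inhibition taken from substrate concentration-dependence experiments varying ATP or carbonate. IC50 dose-response run at saturating ATP.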

[18] = Inhibition of rat ACC2 using acetyl-CoA as substrate incubated for 20 mins in presence of [14C]O3 by liquid scintillation counting method
Method in brief: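 Purified rat isozyme in a 96-well radioenzymatic assay measuring incorporation of [14C]-bicarbonate into [14C]-malonyl-CoA. Dose-response run at saturating ATP, where IC50 approximates Ki for uncompetitive inhibitors.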

[19] = Apparent volume of distribution at steady state in cynomolgus monkey plasma at 1 mg/kg, iv and measured up to 72 hrs by LC/MS-MS analysis; type: ADME, organism-based, Macaca fascicularis; settings: read-out: Vdss(app)
Method in brief: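 Cynomolgus monkeys dosed 1 mg/kg IV as the tris salt in 2% N-methylpyrrolidone/98% sulfobutylether-β-cyclodextrin (12.5%) in 50 mM TRIS, pH 8.0, or PO as the tris salt. Plasma was analysed by LC-MS/MS, n = 2. CL = IV dose/AUC; Vss = dose/(AUC × elimination rate constant); Cmax taken from observed data.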

[20] = Drug uptake in Wistar-Hannover rat assessed as plasma concentration at 10 mg/kg, po after 6 hrs by LC/MS-MS analysis; type: ADME, organism-based
Method in brief: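 Male Wistar-Hannover rats, n = 2 or 3, given an oral suspension in 0.5% methyl cellulose with 0.1% Tween 80; one compound was dosed as the HCl salt. Total plasma and liver concentrations were measured 6 h post-dose. Kp = liver/plasma total concentration. Kpu,u uses fu values from equilibrium dialysis.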

[21] = target: P-glycoprotein 1 (Homo sapiens); test: Inhibition of human ABCB1 expressed in MDCK2-LE cells in presence of […]
[22] = Tmax in Wistar-Hannover rat plasma at 4 mg/kg, po and measured up to 24 hrs by LC/MS-MS analysis; type: ADME, organism-based
Method in brief: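 Plasma concentration–time data, n = 2, averaged. Cmax and Tmax read directly from the data. AUC0–24 by the linear trapezoidal rule. F calculated as dose-normalized AUC PO/IV.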

[23] = Cmax in Wistar-Hannover rat plasma at 4 mg/kg, po and measured up to 24 hrs by LC/MS-MS analysis; type: ADME, organism-based; parameters: route oral, dose 4 mg/kg, time <=24
[24] = Half life in Wistar-Hannover rat plasma at 4 mg/kg, po and measured up to 24 hrs by LC/MS-MS analysis; type: ADME, organism-based
[25] = Ratio of drug uptake in Wistar-Hannover rat liver to plasma at 30 mg/kg, po after 6 hrs by LC/MS-MS analysis; type: ADME, organism-based; settings: liver and plasma
Method in brief: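 Male Wistar-Hannover rats (n = 2 or 3) dosed orally as a suspension in 0.5% methyl cellulose with 0.1% Tween 80. Plasma and liver sampled 6 h post-dose. Kp is total liver/plasma; Kpu,u uses unbound fractions from equilibrium dialysis of plasma and liver.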

T1 sequence (P05177 whole entry): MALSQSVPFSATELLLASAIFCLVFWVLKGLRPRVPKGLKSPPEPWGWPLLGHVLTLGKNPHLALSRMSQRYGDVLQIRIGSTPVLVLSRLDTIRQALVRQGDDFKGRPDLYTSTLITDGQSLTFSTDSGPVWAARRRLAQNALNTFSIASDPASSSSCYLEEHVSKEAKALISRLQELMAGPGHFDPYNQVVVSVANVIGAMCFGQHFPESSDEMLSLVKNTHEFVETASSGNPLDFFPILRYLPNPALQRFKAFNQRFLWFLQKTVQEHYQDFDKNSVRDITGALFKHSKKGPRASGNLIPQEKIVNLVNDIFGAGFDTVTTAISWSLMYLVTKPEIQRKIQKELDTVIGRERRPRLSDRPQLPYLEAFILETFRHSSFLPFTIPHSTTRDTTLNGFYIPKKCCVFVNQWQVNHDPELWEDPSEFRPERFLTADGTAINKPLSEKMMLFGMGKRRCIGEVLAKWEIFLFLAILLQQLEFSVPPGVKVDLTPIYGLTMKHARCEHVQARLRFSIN
Cytochrome P450 3A4, sequence (P08684 whole entry): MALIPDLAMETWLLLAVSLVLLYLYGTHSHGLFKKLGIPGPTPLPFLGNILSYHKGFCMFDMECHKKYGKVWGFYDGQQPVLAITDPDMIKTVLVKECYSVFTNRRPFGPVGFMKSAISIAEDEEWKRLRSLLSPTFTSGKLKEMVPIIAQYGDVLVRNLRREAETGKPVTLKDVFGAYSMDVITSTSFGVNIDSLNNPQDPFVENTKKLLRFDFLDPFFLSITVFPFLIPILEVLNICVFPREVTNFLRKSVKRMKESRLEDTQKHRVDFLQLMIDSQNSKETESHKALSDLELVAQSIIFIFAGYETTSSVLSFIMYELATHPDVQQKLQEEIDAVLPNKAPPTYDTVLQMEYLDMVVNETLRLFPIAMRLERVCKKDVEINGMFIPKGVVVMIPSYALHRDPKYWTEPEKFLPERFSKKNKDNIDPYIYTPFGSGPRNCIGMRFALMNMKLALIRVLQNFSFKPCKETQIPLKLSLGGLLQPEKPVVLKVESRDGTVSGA
UDP-glucuronosyltransferase 1A4, sequence (P22310 whole entry): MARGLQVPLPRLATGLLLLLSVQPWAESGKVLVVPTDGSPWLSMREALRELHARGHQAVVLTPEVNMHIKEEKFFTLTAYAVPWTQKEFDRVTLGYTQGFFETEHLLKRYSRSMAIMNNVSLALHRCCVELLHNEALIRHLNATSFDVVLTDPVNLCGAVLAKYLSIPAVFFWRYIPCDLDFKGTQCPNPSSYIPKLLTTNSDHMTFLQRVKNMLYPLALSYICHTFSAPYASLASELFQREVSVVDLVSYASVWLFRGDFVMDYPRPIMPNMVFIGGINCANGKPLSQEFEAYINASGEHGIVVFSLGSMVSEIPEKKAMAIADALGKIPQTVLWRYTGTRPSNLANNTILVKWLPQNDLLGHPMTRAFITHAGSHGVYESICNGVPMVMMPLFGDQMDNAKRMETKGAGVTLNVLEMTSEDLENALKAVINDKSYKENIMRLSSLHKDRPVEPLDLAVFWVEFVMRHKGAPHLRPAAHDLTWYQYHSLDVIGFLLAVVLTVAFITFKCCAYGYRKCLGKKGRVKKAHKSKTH
UDP-glucuronosyltransferase 1A6, sequence (P19224 whole entry): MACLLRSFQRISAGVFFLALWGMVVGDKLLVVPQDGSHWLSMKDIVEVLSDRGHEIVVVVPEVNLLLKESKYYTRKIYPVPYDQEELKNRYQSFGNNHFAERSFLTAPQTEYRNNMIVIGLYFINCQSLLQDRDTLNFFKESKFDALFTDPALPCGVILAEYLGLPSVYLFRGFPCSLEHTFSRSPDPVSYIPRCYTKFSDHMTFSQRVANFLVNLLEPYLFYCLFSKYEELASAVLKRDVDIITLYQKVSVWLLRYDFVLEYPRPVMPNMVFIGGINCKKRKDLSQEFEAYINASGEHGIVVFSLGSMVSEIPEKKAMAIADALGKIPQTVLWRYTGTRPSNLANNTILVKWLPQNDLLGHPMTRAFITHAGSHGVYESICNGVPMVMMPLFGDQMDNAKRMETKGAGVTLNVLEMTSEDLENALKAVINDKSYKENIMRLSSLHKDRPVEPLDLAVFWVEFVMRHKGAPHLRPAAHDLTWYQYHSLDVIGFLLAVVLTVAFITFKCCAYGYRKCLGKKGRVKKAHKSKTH
UDP-glucuronosyltransferase 2B7, sequence (P16662 whole entry): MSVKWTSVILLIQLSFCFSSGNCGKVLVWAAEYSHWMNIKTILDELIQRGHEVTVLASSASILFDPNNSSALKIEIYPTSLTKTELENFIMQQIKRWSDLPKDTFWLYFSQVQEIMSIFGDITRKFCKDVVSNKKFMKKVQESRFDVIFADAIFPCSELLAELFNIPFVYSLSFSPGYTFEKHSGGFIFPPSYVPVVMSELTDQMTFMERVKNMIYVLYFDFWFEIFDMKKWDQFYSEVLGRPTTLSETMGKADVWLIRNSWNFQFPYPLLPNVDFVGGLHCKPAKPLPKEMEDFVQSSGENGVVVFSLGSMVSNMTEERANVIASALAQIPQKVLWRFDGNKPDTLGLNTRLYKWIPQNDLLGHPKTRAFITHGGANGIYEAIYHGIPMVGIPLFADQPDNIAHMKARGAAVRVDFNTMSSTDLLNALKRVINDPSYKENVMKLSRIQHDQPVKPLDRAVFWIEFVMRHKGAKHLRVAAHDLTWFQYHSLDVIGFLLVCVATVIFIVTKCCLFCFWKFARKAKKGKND
Solute carrier organic anion transporter family member 1B1, sequence (Q9Y6L6 whole entry): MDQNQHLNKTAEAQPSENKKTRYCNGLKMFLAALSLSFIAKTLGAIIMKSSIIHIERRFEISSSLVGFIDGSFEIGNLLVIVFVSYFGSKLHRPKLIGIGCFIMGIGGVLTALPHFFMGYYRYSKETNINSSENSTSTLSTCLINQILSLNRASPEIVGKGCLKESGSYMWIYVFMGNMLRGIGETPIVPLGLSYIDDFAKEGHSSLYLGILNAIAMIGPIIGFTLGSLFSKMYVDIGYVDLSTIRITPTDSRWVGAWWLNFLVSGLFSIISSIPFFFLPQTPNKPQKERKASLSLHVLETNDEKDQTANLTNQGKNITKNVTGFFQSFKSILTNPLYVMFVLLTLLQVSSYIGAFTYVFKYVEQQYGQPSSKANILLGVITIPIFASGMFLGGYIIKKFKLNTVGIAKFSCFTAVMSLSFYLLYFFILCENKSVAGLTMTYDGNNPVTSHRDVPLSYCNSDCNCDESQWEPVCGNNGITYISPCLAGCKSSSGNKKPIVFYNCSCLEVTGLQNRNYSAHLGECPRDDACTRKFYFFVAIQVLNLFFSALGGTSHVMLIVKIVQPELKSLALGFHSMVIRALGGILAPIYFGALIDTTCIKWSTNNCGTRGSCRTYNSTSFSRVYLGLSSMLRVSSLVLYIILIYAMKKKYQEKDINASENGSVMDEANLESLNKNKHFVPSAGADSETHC
Solute carrier organic anion transporter family member 1B3, sequence (Q9NPD5 whole entry): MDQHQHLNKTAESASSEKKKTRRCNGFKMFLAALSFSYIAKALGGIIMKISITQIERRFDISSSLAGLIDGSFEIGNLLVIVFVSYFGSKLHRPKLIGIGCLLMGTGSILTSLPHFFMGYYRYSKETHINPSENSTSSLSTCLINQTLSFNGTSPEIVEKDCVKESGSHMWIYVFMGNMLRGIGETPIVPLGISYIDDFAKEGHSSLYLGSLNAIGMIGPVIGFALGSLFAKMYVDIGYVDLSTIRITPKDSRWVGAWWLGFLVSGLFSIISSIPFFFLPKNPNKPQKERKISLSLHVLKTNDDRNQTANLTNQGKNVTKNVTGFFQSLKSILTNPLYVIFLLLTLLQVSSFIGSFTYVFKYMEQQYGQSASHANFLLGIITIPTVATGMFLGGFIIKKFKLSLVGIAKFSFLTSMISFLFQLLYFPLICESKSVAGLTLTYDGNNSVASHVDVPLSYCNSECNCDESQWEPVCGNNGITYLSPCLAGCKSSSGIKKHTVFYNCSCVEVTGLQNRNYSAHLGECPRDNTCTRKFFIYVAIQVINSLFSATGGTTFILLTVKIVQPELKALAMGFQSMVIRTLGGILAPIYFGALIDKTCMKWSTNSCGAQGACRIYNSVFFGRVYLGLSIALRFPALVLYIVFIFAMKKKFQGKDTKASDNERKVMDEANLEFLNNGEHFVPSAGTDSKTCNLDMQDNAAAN
Solute carrier family 22 member 6, sequence (Q4U2R8 whole entry): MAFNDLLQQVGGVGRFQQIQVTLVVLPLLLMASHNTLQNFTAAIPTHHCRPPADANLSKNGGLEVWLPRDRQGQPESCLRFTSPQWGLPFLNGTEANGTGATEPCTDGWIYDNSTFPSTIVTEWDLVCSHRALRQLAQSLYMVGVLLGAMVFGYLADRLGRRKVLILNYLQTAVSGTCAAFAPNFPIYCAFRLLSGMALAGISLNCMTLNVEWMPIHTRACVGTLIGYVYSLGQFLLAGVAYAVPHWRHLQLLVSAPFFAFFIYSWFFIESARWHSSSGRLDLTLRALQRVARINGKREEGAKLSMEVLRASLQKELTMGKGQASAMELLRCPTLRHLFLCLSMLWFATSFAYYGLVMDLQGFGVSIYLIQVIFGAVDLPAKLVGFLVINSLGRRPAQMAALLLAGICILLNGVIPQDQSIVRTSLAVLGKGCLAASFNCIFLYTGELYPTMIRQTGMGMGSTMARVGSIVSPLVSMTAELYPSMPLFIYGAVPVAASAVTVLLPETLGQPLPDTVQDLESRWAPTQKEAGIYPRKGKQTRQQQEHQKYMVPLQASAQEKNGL

IC50 [6]: > 30 µM
IC50 [7]: 137 µM
IC50 [8]: 11.7 µM
IC50 [9]: > 20 µM
IC50 [10]: > 20 µM
Activity [11]: Not Active
Activity [12]: Not Active
Activity [13]: Not Active
Activity [14]: Not Active
IC50 [15]: > 50 µM
IC50 [16]: > 20 µM
IC50 [17]: 0.00753 µM
IC50 [18]: 0.00824 µM
Vd [19]: 0.49 L/kg
concentration at 6 h [20]: 314 ng/mL
IC50 [21]: 39 µM
Structure (SMILES): COc1cc(C(=O)N2CCC3(CC2)CC(=O)c2c(cnn2C(C)C)C3)cc(-c2ccc(C(=O)O)cc2)n1 [CLESACOSTAT]
Activity [1]: Non-Toxic
inhibition in vivo at 10 mg/kg [2]: 100%
Activity [3]: 30%
inhibition in vivo at 300 mg/kg [4]: 33%
Activity [5]: Non-Toxic

Tmax [22]: 0.75 h
Cmax [23]: 53.9 ng/mL
half-life [24]: 5.7 h
Kp at 6 h [25]: 914
Structure (SMILES): COc1cc(C(=O)N2CCC3(CC2)CC(=O)c2nn(C(C)(C)C)cc2O3)cc(-c2ccc(C(=O)O)cc2)n1
